We go through 38 molecules from ChEMBL document CHEMBL3091404, “Isoquinoline derivatives as potent CRTH2 antagonists: design, synthesis and SAR” (Bioorg Med Chem, 2013).

The target in assay [1] is T1, Prostaglandin D2 receptor 2 (Homo sapiens, UniProt Q9Y5Y4).
T1 sequence (Q9Y5Y4 whole entry): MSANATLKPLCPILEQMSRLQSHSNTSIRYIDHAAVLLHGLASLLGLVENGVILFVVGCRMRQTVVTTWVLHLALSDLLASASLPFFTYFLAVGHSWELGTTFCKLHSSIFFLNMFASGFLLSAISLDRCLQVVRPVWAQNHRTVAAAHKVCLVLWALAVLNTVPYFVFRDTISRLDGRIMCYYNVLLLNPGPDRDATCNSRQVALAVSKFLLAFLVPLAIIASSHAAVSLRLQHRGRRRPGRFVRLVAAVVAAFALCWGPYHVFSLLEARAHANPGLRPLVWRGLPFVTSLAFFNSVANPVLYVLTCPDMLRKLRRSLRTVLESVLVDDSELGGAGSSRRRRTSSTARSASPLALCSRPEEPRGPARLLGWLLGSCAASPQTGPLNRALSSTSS
Kind of assay: Antagonist activity at human CRTH2 transfected in human KB8 cells assessed as inhibition of PGD2-induced increase in intracellular Ca2+ by fluo-4AM dye-based assay. The format is functional, cell-based. The method in brief:
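Cells loaded with 1 µM Fluo-4 AM for 30 min at 37 °C in the dark, washed, resuspended in HBSS with 10 mM HEPES pH 7.3 and 1 mM CaCl₂ (2 × 10⁵ cells/100 µl). Compound added with 100 nM PGD₂; [Ca²⁺]i rise read on FDSS6000. IC₅₀ from ten-point half-log concentration–response curves, mean of two or more independent experiments.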

Assay [2] can be described thus: Antagonist activity at CRTH2 in human TH2 cells assessed as inhibition of PGD2-induced chemotaxis after 1 hr by hemocytometry.
For assay [3], the target named is T1, Prostaglandin D2 receptor 2. Kind of assay: Displacement of [3H]PGD2 from human CRTH2 transfected in CHO cells by liquid scintillation counting analysis. The format is cell-based. The procedure, abridged:
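Transfected cells washed and suspended in HBSS with 10 mM HEPES pH 7.3 (2 × 10⁵ cells/100 µl), incubated with 5 nM ³H-PGD₂ for 60 min on ice. Vacuum filtration through GF/C glass fiber filters, four washes with ice-cold PBS containing 0.1% BSA. IC₅₀ from ten-point half-log concentration–response curves, mean of two or more independent experiments.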

Consider `O=C(O)Cc1cnc(C(=O)c2ccc(NC(=O)C3CCCCC3)cc2)c2ccccc12`, for which, in assay [1], the half-inhibitory concentration (IC50) came to 270 nM.

As to `O=C(O)Cc1cnc(C(=O)c2ccc(NC(=O)c3ccc4ccccc4c3)cc2)c2ccccc12`, in assay [1], the 50% inhibitory concentration (IC50) is 10 nM.

Take `O=C(O)Cc1cnc(C(=O)c2ccc(NC(=O)c3cc4ccccc4[nH]3)cc2)c2ccccc12`: in assay [1], the IC50 came out at 4.2 nM.

For the molecule `O=C(O)Cc1cnc(C(=O)c2ccc(NC(=O)c3ccncc3)cc2)c2ccccc12`, the half-inhibitory concentration (IC50) in assay [1] is > 1000 nM.

On to `O=C(O)Cc1cnc(C(=O)c2ccc(NC(=O)c3cccc(Cl)c3)cc2)c2ccccc12`, for which the IC50 in assay [1] came to 9.7 nM.

With `O=C(O)Cc1cnc(C(=O)c2ccc(NC(=O)c3ccc(Cl)cc3)cc2)c2ccccc12`, the concentration for half-maximal inhibition (IC50) in assay [1] is 9.1 nM.

Turning to `O=C(O)Cc1cnc(C(=O)c2ccc(NC(=O)c3ccccc3Cl)cc2)c2ccccc12`, the IC50 in assay [1] was > 1000 nM.

For the molecule `COc1ccc(C(=O)Nc2ccc(C(=O)c3ncc(CC(=O)O)c4ccccc34)cc2)cc1`, the 50% inhibitory concentration (IC50) in assay [1] was found to be 17 nM.

Regarding `O=C(O)Cc1cnc(C(=O)c2ccc(NC(=O)c3ccc(Cl)c(Cl)c3)cc2)c2ccccc12`, the half-inhibitory concentration (IC50) was determined as 13 nM in assay [1] and 23 nM in assay [2].

As for `O=C(O)Cc1cnc(C(=O)c2ccc(NC(=O)CCc3ccc(Cl)c(Cl)c3)cc2)c2ccccc12`, in assay [1], the IC50 was 18 nM.

As to `O=C(O)Cc1cnc(C(=O)c2ccc(NCc3ccc(Cl)c(Cl)c3)cc2)c2ccccc12`, in assay [1], the 50% inhibitory concentration (IC50) was determined as 43 nM.

With `O=C(O)Cc1cnc(C(=O)c2ccc(C(=O)Nc3ccc(Cl)c(Cl)c3)cc2)c2ccccc12`, the 50% inhibitory concentration (IC50) in assay [1] is 13 nM.

As to `O=C(O)Cc1cnc(C(=O)c2ccc(C(=O)NCCc3ccc(Cl)cc3)cc2)c2ccccc12`, the half-inhibitory concentration (IC50) in assay [1] stood at 12 nM.

`CC(C)(C(=O)O)c1cnc(C(=O)c2ccc(C(=O)NCCc3ccc(Cl)cc3)cc2)c2ccccc12`: the half-maximal inhibitory concentration (IC50) in assay [1] is > 1000 nM.

Take `O=C(O)COc1cnc(C(=O)c2ccc(C(=O)NCCc3ccc(Cl)cc3)cc2)c2ccccc12`: the half-maximal inhibitory concentration (IC50) in assay [1] was found to be 100 nM.

With `O=C(O)Cc1cnc(C(=O)c2ccc(NC(=O)OCc3ccc(Cl)c(Cl)c3)cc2)c2ccccc12`, the half-inhibitory concentration (IC50) was 5.2 nM in assay [1] and 6.7 nM in assay [3].

For `O=C(O)Cc1cnc(C(=O)c2ccc(C(=O)Nc3ccc(Cl)cc3)cc2)c2ccccc12`, the results for the IC50 in assay [1] and in assay [3] were 38 nM and 8.2 nM, respectively.

As to `O=C(O)Cc1cnc(C(=O)c2ccc(C(=O)NCCc3ccc(Cl)c(Cl)c3)cc2)c2ccccc12`, the concentration for half-maximal inhibition (IC50) came to 18 nM in assay [1] and 3.7 nM in assay [3].

For the molecule `O=C(O)Cc1cnc(C(=O)c2ccc(OCCc3ccc(Cl)cc3)cc2)c2ccccc12`, the results for the IC50 in assay [1] and in assay [3] were 130 nM and 12 nM, respectively.

In the case of `O=C(O)Cc1cnc(C(=O)c2ccc(OCCCc3ccc(Cl)cc3)cc2)c2ccccc12`, the concentration for half-maximal inhibition (IC50) turned out to be 85 nM in assay [1] and 11 nM in assay [3].

As for `Cc1ccc(C(=O)Nc2ccc(C(=O)c3ncc(CC(=O)O)c4ccccc34)cc2)cc1`, the IC50 in assay [1] amounted to 18 nM; in assay [3] it was 5.2 nM.

Take `O=C(O)Cc1cnc(C(=O)c2ccc(NC(=O)c3ccc(OC(F)(F)F)cc3)cc2)c2ccccc12`: the half-maximal inhibitory concentration (IC50) came out at 8.7 nM in assay [1] and 11 nM in assay [3].

For `N#Cc1ccc(C(=O)Nc2ccc(C(=O)c3ncc(CC(=O)O)c4ccccc34)cc2)cc1`, the IC50 in assay [1] was > 1000 nM; in assay [3], 7.8 nM.

Consider `O=C(O)Cc1cnc(C(=O)c2ccc(NC(=O)c3ccc([N+](=O)[O-])cc3)cc2)c2ccccc12`, for which the IC50 in assay [1] amounted to 28 nM; in assay [3], 9.9 nM.

On to `CN(C)c1ccc(C(=O)Nc2ccc(C(=O)c3ncc(CC(=O)O)c4ccccc34)cc2)cc1`, for which the half-maximal inhibitory concentration (IC50) in assay [1] worked out at 13 nM; in assay [3], 6.2 nM.

Consider `O=C(O)Cc1cnc(C(=O)c2ccc(NC(=O)c3ccc(-c4ccccc4)cc3)cc2)c2ccccc12`, for which the half-inhibitory concentration (IC50) in assay [1] amounted to 14 nM; in assay [3], 18 nM.

Turning to `O=C(O)Cc1cnc(C(=O)c2ccc(NC(=O)c3ccc(Oc4ccccc4)cc3)cc2)c2ccccc12`, the results for the IC50 in assay [1] and in assay [3] were 120 nM and 14 nM, respectively.

Consider `O=C(O)Cc1cnc(C(=O)c2ccc(NC(=O)Cc3ccc(Cl)c(Cl)c3)cc2)c2ccccc12`, for which the figures for the IC50 in assay [1] and in assay [3] were 30 nM and 15 nM, respectively.

Take `O=C(O)Cc1cnc(C(=O)c2ccc(NC(=O)Nc3ccc(Cl)c(Cl)c3)cc2)c2ccccc12`: the results for the IC50 in assay [1] and in assay [3] were 36 nM and 13 nM, respectively.

`O=C(O)Cc1cnc(C(=O)c2ccc(NC(=O)CC3CCCCC3)cc2)c2ccccc12`: the IC50 in assay [1] is 220 nM; in assay [3] it was 20 nM.

For the molecule `O=C(O)Cc1cnc(C(=O)c2ccc(NC(=O)CC34CC5CC(CC(C5)C3)C4)cc2)c2ccccc12`, the half-maximal inhibitory concentration (IC50) in assay [1] stood at 97 nM; in assay [3], 21 nM.

As to `O=C(O)Cc1cnc(C(=O)c2ccc(NC(=O)C3CCOCC3)cc2)c2ccccc12`, the half-maximal inhibitory concentration (IC50) was > 1000 nM in assay [1] and 400 nM in assay [3].

In the case of `O=C(O)Cc1cnc(C(=O)c2ccc(NC(=O)c3cccc4ccccc34)cc2)c2ccccc12`, the IC50 stood at 350 nM in assay [1] and 31 nM in assay [3].

Take `O=C(O)Cc1cnc(C(=O)c2ccc(NC(=O)c3cc4ccccc4o3)cc2)c2ccccc12`: the 50% inhibitory concentration (IC50) in assay [1] was 7.4 nM; in assay [3], 3.8 nM.

As to `O=C(O)Cc1cnc(C(=O)c2ccc(NC(=O)c3ccccn3)cc2)c2ccccc12`, the IC50 in assay [3] was found to be 48 nM.

As to `O=C(O)Cc1cnc(C(=O)c2ccc(NC(=O)c3cccnn3)cc2)c2ccccc12`, the IC50 was > 1000 nM in assay [1] and 322 nM in assay [3].

As for `O=C(O)Cc1cnc(C(=O)c2ccc(NC(=O)c3cscn3)cc2)c2ccccc12`, the IC50 was > 1000 nM in assay [1] and 67 nM in assay [3].

`O=C(O)Cc1cnc(C(=O)c2ccc(NC(=O)C3CC3)cc2)c2ccccc12`: the IC50 in assay [3] was found to be 50 nM.
